GSK3 alpha inh = blockers of GSK3A enzyme activity – biochemical, luminescence, cell-free homogeneous, HTS, primary screen. Glycogen synthase kinase-3 alpha (Homo sapiens), P49840. GSK-3 alpha kinase, ADP-Glo luminescence, 60 min. inhibition, % at 10 µM. 320,000 compounds, 0.1% hits. AID 2650, 2010;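 active means more than half of replicates show inhibition above 20%; inconclusive means some but at most half of replicates above 20% inhibition; inactive means no replicate shows inhibition above 20%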;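 further: GST-tagged GSK-3 alpha with peptide substrate and 25 µM ATP; 0% = DMSO neutral wells and 100% = GW8510 positive control wells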
PolyA inhibitor = polyadenylation inhibitors in yeast reporter cells, primary screen, luminescence, S. cerevisiae | S. cerevisiae SKY197-pL101 polyadenylation reporter, beta-gal luminescence; efflux-impaired pdr1/pdr3 knockout yeast; score 100 = 6 SD above DMSO | activity score, % at 12 µM | 300,000 compounds, 0.02% hits;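 active means lowest replicate activity score at least 50, where 100 means six control SD above control mean; inconclusive means lowest score under 50 but half or more replicates reach 50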;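 further: yeast exposed to compound for 9 h at 30 °C; higher score means more reporter readthrough which indicates perturbed polyadenylation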
Yeast superoxide = reduction of superoxide in aged yeast, primary screen, HTS | S. cerevisiae aged cells, superoxide DHE fluorescence; active compounds read low | superoxide response (% of plate mean), % at 10 µM | 330,000 compounds, 0.18% hits | AID 2690, 2010;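 active means superoxide response under a set limit, about three screen SD below normal, cut at about 65% in these data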;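 further: yeast aged for seven days with compound at 30 °C before DHE staining; 100% = average MFI of all compound-treated wells on the plate with controls excluded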
GSK3B inh = human GSK3beta kinase inhibitors, primary screen, biochemical, cell-free homogeneous, HTS. GST-GSK3beta kinase, ADP-Glo luminescence, 60 min; active compounds read low. activity score (negative = inhibition), % at 10 µM. 300,000 compounds, 0.038% hits;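 active means more than half of replicate wells score below -50%, meaning over 50% inhibition versus plate controls; inconclusive means some replicates but at most half score below -50%; inactive means no replicate scores below -50%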;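 further: 0% = median DMSO wells and -100% = median GW8510 positive control wells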
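test system = GST-tagged human GSK3beta kinase, cell-free | reagent = 25 µM ATP with peptide substrate | dosing = one dose of 10 µM per compound | schedule = 60 min reaction, RT | detection = luminescent ADP-Glo measurement of ADP formed | control set = DMSO neutral wells and GW8510 at 20 µM as positive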
AI-2 QS mod = Vibrio harveyi AI-2 quorum sensing modulators, primary screen, JMH597 strain, luminescence/OD600 ratio | Vibrio harveyi JMH597 AI-2 luminescence/OD600 ratio, 9 h; active compounds read low; strain lacks LuxN and CqsS sensors; 0 = neutral-control median | activity change, % at 7.5 µM | 300,000 compounds, 0.4% hits; in the data active means activity change below about -75%, passing the limit was not always enough; inconclusive means no clear call, values can overlap the other calls;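 further: luminescence divided by OD600 gain over 9 h not by final OD600 alone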
STK33 kinase inh = inhibitors of purified STK33 kinase, primary screen, biochemical, ADP-Glo luminescence, homogeneous, cell-free; MBP phosphorylation; inhibition, % at 10 µM; 320,000 compounds, 0.073% hits; AID 2661, 2010;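 active means inhibition at or above 25%, using the most active replicate where run in duplicate; inactive means inhibition below 25%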
Target sequence (Q9BYT3 whole entry, looked up): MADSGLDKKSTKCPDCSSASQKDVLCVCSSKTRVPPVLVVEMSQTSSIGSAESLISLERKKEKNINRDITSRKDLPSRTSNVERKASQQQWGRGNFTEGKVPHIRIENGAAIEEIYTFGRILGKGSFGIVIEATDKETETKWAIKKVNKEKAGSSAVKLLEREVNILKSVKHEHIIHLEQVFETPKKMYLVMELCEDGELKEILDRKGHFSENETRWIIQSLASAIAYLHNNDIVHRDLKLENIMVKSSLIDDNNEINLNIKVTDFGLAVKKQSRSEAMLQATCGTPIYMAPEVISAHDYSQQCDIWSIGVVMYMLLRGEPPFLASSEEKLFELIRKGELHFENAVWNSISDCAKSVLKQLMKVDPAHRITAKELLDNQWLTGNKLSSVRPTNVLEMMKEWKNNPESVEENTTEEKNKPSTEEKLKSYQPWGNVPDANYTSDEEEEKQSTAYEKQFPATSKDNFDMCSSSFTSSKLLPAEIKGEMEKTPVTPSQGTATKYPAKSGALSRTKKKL
* = called active by the depositor; ? = inconclusive; nt = no result shown. Hits are enriched below; roughly 0.72% of the tested compounds scored in any of these assays.

SMILES | GSK3 alpha inh | PolyA inhibitor | Yeast superoxide | GSK3B inh | AI-2 QS mod | STK33 kinase inh
NC(=O)Cn1c(=O)n(CCC(=O)Nc2ccc(F)cc2)c(=O)c2sccc21 | 3.1 | 8.5 | 108.0 | -1.6 | 5.4 | 0.4
CCCC1=C(C(=O)OCC)C(c2sccc2C)n2ncnc2N1 (stereo not given) | 78.4* | 8.7 | 117.2 | -33.7 | 7.5 | 1.4
c1ccc(Nc2ccnc(Nc3ccccc3)n2)cc1 | 14.1 | -11.2 | 104.1 | -0.5 | 11.7 | 35.9*
Cc1ccc(C(=O)Nc2sc3c(c2C(=O)O)CCC(C)C3)o1 (stereo not given) | -3.1 | nt | 93.7 | nt | nt | -1.4
O=C(/C=C/c1c(Cl)cccc1Cl)NCc1ccco1 | -3.7 | -13.5 | 97.4 | -1.4 | 13.5 | 0.0
CCOC1(OCC)N=C(N)C2(C#N)C(c3ccc(NC(C)=O)cc3)C12C#N (stereo not given) | 59.9* | 9.5 | 90.6 | 3.2 | 9.5 | 12.5
CCOc1ccc(OCC)c(NC(=O)C2CCN(S(=O)(=O)c3cccnc3)CC2)c1 | -1.2 | -14.4 | 99.0 | -8.1 | 5.9 | -1.8
CC(=O)Nc1ccc(S(=O)(=O)NC(C(=O)O)C(C)O)cc1 (stereo not given) | -1.1 | 23.0 | 100.8 | 0.9 | 5.5 | -0.1
Oc1cc(O)cc(/C=C/c2ccc(O)c(O)c2)c1 | 28.1 | nt | 92.9 | nt | nt | 49.9*
COCCCNc1nc(N)c([N+](=O)[O-])c(NCc2ccccc2)n1 | 3.1 | -17.8 | 100.5 | -1.4 | -2.7 | -1.7
COCCCNc1nc(N)c([N+](=O)[O-])c(Nc2ccccc2OC)n1 | 74.0* | -14.8 | 97.2 | -47.7 | 10.9 | -0.1
CCOC(=O)[C@H]1[C@H]2COc3ccc(Cl)cc3[C@@H]2N2C(=O)c3cc(F)ccc3NC(=O)[C@@]12C | -2.7 | nt | nt | nt | nt | -0.8
S=c1[nH]c2ccc(Cl)cc2[nH]1 | nt | -4.8 | 96.2 | -0.9 | 11.1 | -1.5
CC(=O)Nc1cc(OC(C)=O)c2nonc2c1OC(C)=O | 68.3* | nt | 186.2 | nt | nt | 2.4
O=C(NC1CCCC1)C(c1cccnc1)N(C(=O)c1csnn1)c1ccc(F)cc1 (stereo not given) | 3.0 | -10.4 | 98.6 | -1.7 | -2.5 | -0.6
CCC1(c2ccccc2)NC(=O)N(CC(=O)NCc2ccc(F)cc2)C1=O (stereo not given) | -1.6 | 4.3 | 120.0 | -1.2 | -62.9 | -0.1
O=C(C[n+]1ccc2ccccc2c1)Nc1cc(C(F)(F)F)ccc1Cl | 1.9 | -12.1 | 58.6* | -2.5 | 31.3 | -0.9
O=C1NC2c3ccccc3C(=O)N2c2c1cnn2-c1ccccc1 (stereo not given) | 11.6 | 8.5 | 99.1 | -0.1 | 32.0 | 28.0*
CC(=O)Nc1ccc(N=NN2CCOCC2)cc1 | 0.7 | -0.2 | 102.9 | -21.1 | -88.3* | 0.6
CCOC(=O)c1cnc2c(OC)cccc2c1Nc1ccc2c(c1)OCCO2 | 3.1 | -8.6 | 57.4* | -1.6 | -4.0 | 0.4
Fc1ccc(/C=N/Nc2ncnc3nc[nH]c23)cc1F | 64.6* | -14.6 | 94.8 | -21.2 | 8.3 | 7.6
COc1c(-c2ccc(O)c(O)c2)oc2cc(O)cc(O)c2c1=O | 90.1* | -6.7 | 105.2 | 0.5 | 46.4 | 17.5
O=C(Nc1ccc(Nc2ccccc2)cc1)c1ccco1 | 2.0 | 4.7 | 102.9 | 1.9 | -96.4* | -0.1
CCCOP(=O)(c1ccc(N(C)C)cc1)C(Nc1ccccc1)c1ccc(C)cc1 (stereo not given) | 14.8 | 59.4* | 84.2 | 1.1 | 15.4 | 11.7
Cc1cc(C)cc(NC(=O)COc2coc(CN3CCc4ccccc43)cc2=O)c1 | 2.2 | -5.8 | 107.4 | -0.2 | 12.7 | -0.3
SMILES | GSK3 alpha inh | PolyA inhibitor | Yeast superoxide | GSK3B inh | AI-2 QS mod | STK33 kinase inh
O=C1c2ccccc2N2C(=O)c3ccccc3[C@H]2N1c1ccccc1 | 4.4 | 9.0 | 93.2 | -0.5 | 19.3 | 0.3
N#Cc1c(N)nc(Sc2ccc(Cl)cc2)c(C#N)c1-c1ccccc1Cl | -3.1 | -3.1 | 105.8 | -2.5 | 10.6 | -0.1
O=C(COc1ccc2ccccc2c1)NNC(=O)c1cnccn1 | -2.5 | ? | 120.0 | -1.3 | -6.4 | -1.2
COCCn1c(SCC(=O)Nc2ccc(Cl)cn2)nc2ccccc21 | 13.4 | 8.0 | 88.2 | -76.3* | 12.0 | -0.7
CCCCCCCCCCCC(=O)N/N=C/c1ccco1 | -2.2 | 81.8* | 89.6 | -2.9 | -12.8 | -1.4
O=C(CCC(=O)N1CCCCC1)Nc1ccc(Cl)c(Cl)c1 | -3.2 | -11.7 | 88.2 | -4.4 | -78.2* | -2.0
O=C1NCCCC1C(=O)N/N=C/c1ccc(Cl)cc1 (stereo not given) | -1.7 | -2.9 | 107.6 | 0.3 | -48.7 | -0.3
CC(=O)N(C)c1ccc(NCc2cc(=O)oc3cc(C)c(O)cc23)cc1 | -2.1 | 2.9 | 83.4 | 1.4 | -10.8 | -0.7
Cc1cc(C)cc(OCC(=O)N/N=C/c2ccc([N+](=O)[O-])o2)c1 | 0.2 | -7.6 | 119.9 | -3.7 | ? | -0.5
O=C1/C(=C/c2ccc3c(c2)OCO3)Oc2cc(OCC(=O)N3CCC[C@H]3C(=O)O)ccc21 | 58.9* | 0.4 | 105.1 | 0.6 | 22.4 | 4.9
COc1cccc(NC(=O)COc2ncnc3sc(C)c(C)c23)c1 | 0.3 | -9.6 | 94.2 | -1.4 | -76.4* | -0.7
CCOC(=O)C1CCN(C(=O)C(CC)c2ccccc2)CC1 (stereo not given) | -6.8 | -1.7 | 96.4 | 2.2 | 7.8 | -0.4
CCOc1ccc(NC(=O)CN(C)S(=O)(=O)c2ccc(-c3ccc(=O)[nH]n3)s2)cc1 | 0.3 | 8.5 | 86.3 | 5.5 | 22.6 | 1.2
COc1ccc(C(=O)NC(=S)Nc2cccnc2)cc1[N+](=O)[O-] | 3.2 | -2.9 | 47.9* | -2.9 | 2.2 | 0.1
O=C1S/C(=C\c2ccc(O)c([N+](=O)[O-])c2)C(=O)N1c1ccccc1Cl | 8.6 | 83.1* | 106.3 | -10.6 | 21.7 | nt
